What was measured:
SH-SY5Y cells [1] = assay: MTS-based cell survival assay; design: species or system human
cdk = settings: cited from earlier work
Cav2 VGCCs = settings: cited from earlier work
[2] = tested on: rectifying outward current in HEK293 cells; assay: Contaminating rectifying outward current during voltage steps in patch clamp; format: cell-based; settings: 50 μM; mean ± SEM, n = 7; across all voltages tested
cdk2 = cdk2 (Homo sapiens, UniProt P24941); assay: kinaseseeker kinase assay; format: binding; settings: 2 μM
Procedure, shortened: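 Cell-free luminescent probe-displacement binding assay in rabbit reticulocyte lysate. Compound (2 μM) or DMSO control was incubated 30 min at room temperature, then 1 h with a kinase-specific probe. Luminescence was read, and values expressed as percent kinase activity remaining.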

Cav2.1 VGCC = assay: Whole-cell perforated patch clamp of Cav2.1 current; format: cell-based
cdk5 = cdk5 (Homo sapiens, UniProt Q00535); assay: kinaseseeker kinase assay; format: binding; settings: 2 μM
SH-SY5Y cells [3] = settings: ref Tarr et al., 2014; cited from earlier work
[4] = ref Liang et al., 2012, Tarr et al., 2013

Chain of cdk5 (Q00535 whole entry, species assumed): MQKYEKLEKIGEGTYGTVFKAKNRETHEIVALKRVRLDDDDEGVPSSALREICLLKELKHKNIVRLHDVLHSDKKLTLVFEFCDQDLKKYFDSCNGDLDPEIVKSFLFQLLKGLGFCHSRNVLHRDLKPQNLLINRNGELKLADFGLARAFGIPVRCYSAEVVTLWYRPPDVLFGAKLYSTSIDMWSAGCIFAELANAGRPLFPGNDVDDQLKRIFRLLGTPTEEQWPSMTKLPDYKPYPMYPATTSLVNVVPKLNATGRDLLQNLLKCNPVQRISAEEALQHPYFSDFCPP

With `CC[C@H](CO)Nc1nc(NCc2ccccc2)c2ncn(C(C)C)c2n1` [(R)-roscovitine, reference compound] the “Concentrations giving a significant decrease in cell survival” value (SH-SY5Y cells [1]; 24 h exposure) was at least 10 µM.

For `CC[C@@H](CO)Nc1nc(NCc2ccccc2)c2ncn(C(C)C)c2n1` [(S)-roscovitine], the “Potency as cdk inhibitor, less than (R)-roscovitine” value (cdk; ref De Azevedo et al., 1997) is given as 2 fold, the “Concentration needed for VGCC agonist activity” value (Cav2 VGCCs; ref Buraei and Elmslie, 2008) is given as “above 500 μM” and the “Lower affinity than (R)-roscovitine (VGCC agonist activity)” value (Cav2 VGCCs; ref Buraei and Elmslie, 2008) is given as 20 fold.

In the case of `CCCn1cnc2c(NCc3ccc(C)s3)nc(N[C@H](CC)CO)nc21` [GV-58], the “Reduction in cdk activity versus the parent molecule (R)-roscovitine” value (cdk; [4]) is given as “greater than 20 fold”, the “Increase in rectifying current amplitude” value [2] is given as 70 ± 10% and the “Reduction of cdk2 activity” value (cdk2) is given as 0–15%. For the same compound, the “Depolarization time to 50% of maximal effects on tail current integral” value (Cav2.1 VGCC; 50 μM continuously present, steps to +20 mV of 1–100 msec) was 2 to 4 ms, the “Shift of voltage-dependence of activation curves (peak tail current)” value (Cav2.1 VGCC; 50 μM, 20 msec steps from −100 mV) was “did not show any shift” and the “Shift to the left of IV plots (peak current during step)” value (Cav2.1 VGCC; 50 μM, 20 msec steps from −100 mV, ascribed to contaminating outward current) was about 10 mV. The “Tail current decay (slow deactivation) time constant” value (Cav2.1 VGCC; 50 μM, tail current at −60 mV after 200 msec step to +60 mV) was 9.16 ± 0.706 ms, the “Reduction of cdk5 activity” value (cdk5) was 10–20% and the “Effect on cell survival at 50 μM” value (SH-SY5Y cells [1]; 50 μM, 24 h) was “no significant effects on cell survival”. For the same compound, the “Effect on cell survival” value (SH-SY5Y cells [1]; 24 h exposure, 0.1–100 μM, normalized to vehicle) was “little or no effect on cell survival, even up to 100 μM”, the “Higher potency and efficacy for Cav2 VGCCs than (R)-roscovitine” value (Cav2 VGCCs; [4]) was 4 fold and the “Decrease in cell survival at 100 μM” value (SH-SY5Y cells [3]) was 8%.
